# According to ChEMBL document CHEMBL1687843, “Detection of NDM-1-producing Klebsiella pneumoniae in Kenya” (2011):
# Activity calls are given as the source filed them. No cut-off for these calls is given here.
# Assays:
# Klebsiella pneumoniae [1] = experiment: Antibacterial activity against carbapenem-resistant Klebsiella pneumoniae isolate 4 expressing beta-lactamase NDM-1 obtained from urine of patient by liquid microdilution method; format: functional
# Procedure, shortened: (§1)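 Liquid broth microdilution at 37°C gives the MIC against each clinical isolate; results are interpreted per CLSI guidelines.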
# Klebsiella pneumoniae [2] = experiment: Antibacterial activity against carbapenem-resistant Klebsiella pneumoniae isolate 2 expressing beta-lactamase NDM-1 obtained from urine of patient by liquid microdilution method; format: functional; procedure, shortened: as §1
# Klebsiella pneumoniae [3] = experiment: Antibacterial activity against carbapenem-resistant Klebsiella pneumoniae isolate 1 expressing beta-lactamase NDM-1 obtained from urine of patient by Etest; format: functional; conditions: for MIC: isolate 1, Urine
# Procedure, shortened: (§2)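 Etest strips on Mueller-Hinton agar at 37°C give the MIC against each clinical isolate; susceptibility is interpreted per CLSI guidelines.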
# Klebsiella pneumoniae [4] = experiment: Antibacterial activity against carbapenem-resistant Klebsiella pneumoniae isolate 3 expressing beta-lactamase NDM-1 obtained from urine of patient by liquid microdilution method; format: functional; procedure, shortened: as §1
# Klebsiella pneumoniae [5] = experiment: Antibacterial activity against carbapenem-resistant Klebsiella pneumoniae isolate 6 expressing beta-lactamase NDM-1 obtained from urethral pus of patient by Etest; conditions: for MIC: isolate 6, Urethral pus
# Klebsiella pneumoniae [6] = experiment: Antibacterial activity against carbapenem-resistant Klebsiella pneumoniae isolate 7 expressing beta-lactamase NDM-1 obtained from urine of patient by Etest; format: functional; conditions: for MIC: isolate 7, Urine; procedure, shortened: as §2
# Klebsiella pneumoniae [7] = experiment: Antibacterial activity against carbapenem-resistant Klebsiella pneumoniae isolate 4 expressing beta-lactamase NDM-1 obtained from urine of patient by Etest; format: functional; conditions: for MIC: isolate 4, Urine; procedure, shortened: as §2
# Klebsiella pneumoniae [8] = experiment: Antibacterial activity against carbapenem-resistant Klebsiella pneumoniae isolate 5 expressing beta-lactamase NDM-1 obtained from urine of patient by Etest; format: functional; conditions: for MIC: isolate 5, Urine; procedure, shortened: as §2
# Klebsiella pneumoniae [9] = experiment: Antibacterial activity against carbapenem-resistant Klebsiella pneumoniae isolate 5 expressing beta-lactamase NDM-1 obtained from urine of patient by liquid microdilution method; format: functional; procedure, shortened: as §1
# Klebsiella pneumoniae [10] = experiment: Antibacterial activity against carbapenem-resistant Klebsiella pneumoniae isolate 6 expressing beta-lactamase NDM-1 obtained from urethral pus of patient by liquid microdilution method
# Klebsiella pneumoniae [11] = experiment: Antibacterial activity against carbapenem-resistant Klebsiella pneumoniae isolate 7 expressing beta-lactamase NDM-1 obtained from urine of patient by liquid microdilution method; format: functional; procedure, shortened: as §1
# Klebsiella pneumoniae [12] = experiment: Antibacterial activity against carbapenem-resistant Klebsiella pneumoniae isolate 1 expressing beta-lactamase NDM-1 obtained from urine of patient by liquid microdilution method; format: functional; procedure, shortened: as §1
# Klebsiella pneumoniae [13] = experiment: Antibacterial activity against carbapenem-resistant Klebsiella pneumoniae isolate 3 expressing beta-lactamase NDM-1 obtained from urine of patient by Etest; format: functional; conditions: for MIC: isolate 3, Urine; procedure, shortened: as §2
# Klebsiella pneumoniae [14] = experiment: Antibacterial activity against carbapenem-resistant Klebsiella pneumoniae isolate 2 expressing beta-lactamase NDM-1 obtained from urine of patient by Etest; format: functional; conditions: for MIC: isolate 2, Urine; procedure, shortened: as §2
Structure (SMILES),Activity (Klebsiella pneumoniae [1]),Activity (Klebsiella pneumoniae [2]),Activity (Klebsiella pneumoniae [3]),Activity (Klebsiella pneumoniae [4]),Activity (Klebsiella pneumoniae [5]),Activity (Klebsiella pneumoniae [6]),Activity (Klebsiella pneumoniae [7]),Activity (Klebsiella pneumoniae [8]),Activity (Klebsiella pneumoniae [9]),Activity (Klebsiella pneumoniae [10]),Activity (Klebsiella pneumoniae [11]),Activity (Klebsiella pneumoniae [12]),Activity (Klebsiella pneumoniae [13]),Activity (Klebsiella pneumoniae [14]),MIC (Klebsiella pneumoniae [3]),MIC (Klebsiella pneumoniae [5]),MIC (Klebsiella pneumoniae [6]),MIC (Klebsiella pneumoniae [7]),MIC (Klebsiella pneumoniae [8]),MIC (Klebsiella pneumoniae [13]),further results
O=C1CN(/N=C/c2ccc([N+](=O)[O-])o2)C(=O)N1,inactive,inactive,inactive,inactive,inactive,inactive,inactive,inactive,inactive,inactive,inactive,inactive,inactive,inactive,–,–,–,–,–,–,–
CO[C@H]1/C=C/O[C@@]2(C)Oc3c(C)c(O)c4c(O)c(c(/C=N/N5CCN(C)CC5)c(O)c4c3C2=O)NC(=O)/C(C)=C\C=C\[C@H](C)[C@H](O)[C@@H](C)[C@@H](O)[C@@H](C)[C@H](OC(C)=O)[C@@H]1C [RIFAMPIN],–,–,–,–,–,–,–,–,–,–,–,–,–,–,> 32 µg/mL,> 32 µg/mL,> 32 µg/mL,> 32 µg/mL,> 32 µg/mL,> 32 µg/mL,"MIC (Klebsiella pneumoniae [1]; isolate 4, Urine): > 32 µg/mL; MIC (Klebsiella pneumoniae [2]; isolate 2, Urine): > 32 µg/mL; MIC (Klebsiella pneumoniae [4]; isolate 3, Urine): > 32 µg/mL; MIC (Klebsiella pneumoniae [9]; isolate 5, Urine): > 32 µg/mL; MIC (Klebsiella pneumoniae [10]; isolate 6, Urethral pus): > 32 µg/mL; MIC (Klebsiella pneumoniae [11]; isolate 7, Urine): > 32 µg/mL; MIC (Klebsiella pneumoniae [12]; isolate 1, Urine): > 32 µg/mL; MIC (Klebsiella pneumoniae [14]): > 32 µg/mL"
CN(C)c1cc(NC(=O)CNC(C)(C)C)c(O)c2c1C[C@H]1C[C@H]3[C@H](N(C)C)C(O)=C(C(N)=O)C(=O)[C@@]3(O)C(O)=C1C2=O [TIGECYCLINE],–,–,–,–,–,–,–,–,–,–,–,–,–,–,0.5 µg/mL,0.5 µg/mL,0.5 µg/mL,0.5 µg/mL,0.5 µg/mL,0.5 µg/mL,MIC (Klebsiella pneumoniae [14]): 0.5 µg/mL
C[C@@H]1O[C@@H]1P(=O)(O)O,inactive,inactive,inactive,inactive,inactive,inactive,inactive,inactive,inactive,inactive,inactive,inactive,inactive,inactive,–,–,–,–,–,–,–
